H9c2 TAG inh: reduces triacylglycerol accumulation in H9c2 cells; inhibition, % at 12.5 µM; 0.66% of 230,000 active; AID 651582; Nile Red lipid (TAG) fluorescence; cells loaded with 200 µM oleic acid;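 active means pattern-corrected inhibition of lipid staining of at least 50% with the nuclear-stain viability signal not falling by more than 50%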
SMARCA2 activ: SMARCA2 function activation, primary screen | 1% of 370,000 active | AID 652017 | MG213 cells, MMTV-luciferase reporter, dexamethasone, overnight | activation, % at 9.1 µM; in the data active means activation above about 7.8%
Efflux pump mplx: antifungal efflux pump inhibition, Nile Red retention; S. cerevisiae Candida pump triplex; inhibition, % at 10 µM; 0.44% of 330,000 active; AID 485275;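 active means plate passing quality check with inhibition over a set limit, or well fluorescence over plate mean plus 4 SD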;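 further: Nile Red retained in pooled yeast measured as flow cytometry median fluorescence; higher means more Nile Red kept so more efflux inhibition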
AHR act: activates the human aryl hydrocarbon receptor | P35869 | AHR-responsive luciferase reporter cells, luminescence | activation, % at 5 µM | 2.5% of 320,000 active; in the data active means activation above about 47%
Tb MetRS inh: blocks T. brucei methionyl-tRNA synthetase activity; inhibition, % at 11.9 µM; 0.4% of 360,000 active; purified T. brucei MetRS, ATP depletion, Kinase-Glo luminescence;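 active means inhibition above a per-plate cutoff of the control wells' mean inhibition plus 3 SD, cut at about 5.5% in these data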
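Test system: purified T. brucei MetRS enzyme. Also added: ATP, methionine and E. coli bulk tRNA substrates. Compound: 11.9 µM single point. Schedule: 15 min enzyme-compound preincubation, 2 h reaction, 10 min detection, 25 °C. Signal: luciferase luminescence of residual ATP, Kinase-Glo. Evaluation: percent inhibition versus plate control medians. Controls: DMSO wells, low control.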
AHR act cf: confirmation of human aryl hydrocarbon receptor activators | shares compounds with AHR act | human cells, AHR-responsive luciferase reporter, luminescence | activation, % at 9 µM | 87% of 2,300 active | AID 2845; in the data active means activation above about 49%;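 further: HepG2 hepatoma cells carrying a DRE-driven firefly luciferase reporter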
PXR act counter: counter-screen for AHR activators: human PXR activators. activation, % at 11.6 µM. 88% of 2,300 active. AID 434939. shares compounds with AHR act. cell-based PXR reporter, luciferase luminescence; in the data active means activation above about 11%;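 further: human hepatoma DPX-2 cells expressing full-length human PXR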
SMARCA2 act conf: confirmation of SMARCA2 (BRM) function activators; 30% of 3,500 active; MG213 cells, MMTV-luciferase with dexamethasone, luminescence, overnight; MG213 cells expressing E1A, Rb sequestered; DMSO wells 0%, reference activator 100%; AID 652260; shares compounds with SMARCA2 activ; activation, % at 9.1 µM;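 active means activation above its plate's cutoff, the mean activation of tested wells plus 3 SD, cut at about 7.9% in these data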
GAL4-VP16 Luc: activates GAL4-VP16 luciferase, flagging SMARCA2 activator hits. 41% of 3,500 active. activation, % at 9.1 µM. AID 686939. HEK293 GAL4-VP16 pG5luc reporter, luciferase luminescence; scaled: DMSO wells 0%, SAHA wells 100%. shares compounds with SMARCA2 activ;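 active means activation above the solvent-only control well mean plus 3 SD, averaged across control plates, cut at about 5.2% in these data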
Hits are given with their value; - = inactive; . = no result shown; ! = repeats disagree. Compounds with a hit are over-represented: about 4.1% of the library has one in this group of screens.

SMILES	H9c2 TAG inh	SMARCA2 activ	Efflux pump mplx	AHR act	Tb MetRS inh	AHR act cf	PXR act counter	SMARCA2 act conf	GAL4-VP16 Luc
COC(=O)[C@]12C[C@H](CC(=O)N3CCCCC3)C(=O)N(CCc3ccc(OC)c(OC)c3)C1=C[C@H](C(C)C)O[C@@H]2C1CC1	.	-	.	.	.	.	.	.	.
Cc1nnc(N2C(=O)c3cccc4c([N+](=O)[O-])ccc(c34)C2=O)s1	-	21.5	2.1	87.0	-	99.9	.	-	14.7
CC[C@H](CCCc1ccccc1OC)CCS(=O)(=O)N(C)C	.	-	.	.	.	.	.	.	.
CN(CCO)c1c2c(nc3cc(-c4cccc(F)c4)nn13)CCCC2	-	13.4	-	89.1	-	91.9	64.2	11.2	18.4
COc1ccc(OC)c(S(=O)(=O)N2CCC(C(=O)Nc3ccc(C)c(C)c3)CC2)c1	-	-	-	-	-	.	.	.	.
N=c1c2c(-c3ccccc3)c(-c3ccccc3)n(CCc3ccccc3)c2ncn1C1CCC(O)CC1 (stereo unspecified)	.	-	.	.	.	.	.	.	.
c1cc(-c2cc3cc4c(cc3cn2)OCO4)cs1	-	8.9	-	117.9	-	114.2	24.8	-	7.9
Cc1cc(O)c(-c2cc(C(=O)NCCc3ccc(S(N)(=O)=O)cc3)[nH]n2)cc1C	-	-	-	-	-	.	.	.	.
C=CCN1C(=O)[C@@H](CC(=O)N2CCCC2)[C@]2(C(=O)OCC)CCCCC/C=C/12	.	-	.	.	.	.	.	.	.
CNC(=O)c1cc2c(ccc3ccccc32)o1	.	9.6	-	107.7	-	102.2	12.7	-	-
CN1CCc2c(sc3c2C(=O)NC(c2cccs2)N3)C1 (stereo unspecified)	.	11.1	-	85.1	-	91.8	36.5	-	-
Clc1ccc(-c2nnc(-c3ccccc3)c(-c3ccccc3)n2)cc1	-	-	-	-	-	.	.	.	.
O=C(C1CCCN(S(=O)(=O)c2cccc3ccccc23)C1)N1CCN(Cc2ccccc2)CC1 (stereo unspecified)	.	-	.	.	.	.	.	.	.
COc1cccc(/C=C/c2ccc3cccc(O)c3n2)c1	.	14.1	-	83.1	-	120.2	21.7	-	23.1
C[C@H]1CCCN1c1ccc2c(c1)O[C@H]1CCN(C1)S2(=O)=O	.	-	.	.	.	.	.	.	.
N#C/C(=C/c1cccs1)c1nc2ccccc2[nH]1	-	9.3	-	117.3	-	125.0	22.4	23.7	-
O=C(COC(=O)CC1CCCC1)Nc1cc2c(cc1Cl)C(=O)c1ccccc1C2=O	-	8.1	-	117.4	-	139.3	16.5	8.6	13.9
c1ccc2[nH]c(-c3ccnc4ccccc34)nc2c1	.	10.7!	-	90.1	-	155.8	25.7	-	-
C=CCN1C(=O)[C@@H](CC(=O)N2CCSCC2)[C@]2(C(=O)OC)CCCCC=C12	.	-	.	.	.	.	.	.	.
N#Cc1c2ccc([N+](=O)[O-])cc2[n+]([O-])n1-c1ccccc1	-	8.5	-	200.0	-	252.6	19.3	12.7	8.9
CCn1c(C)csc1=NC(=O)c1ccccc1O	.	12.1	-	93.4	-	94.5	15.2	-	8.0
O=C(OC12CCCN(C1)/C(=C/c1ccncc1)C2)c1ccccc1 (stereo unspecified)	.	-	.	.	.	.	.	.	.
COC(=O)C1=C(C)N(Cc2ccccc2C(F)(F)F)C(=NCc2ccccc2)NC1c1ccc(C(F)(F)F)cc1 (stereo unspecified)	.	-	.	.	.	.	.	.	.
C[C@H]1COc2cc(Br)ccc2S(=O)(=O)N1Cc1cn(Cc2ccc(Cl)cc2)nn1	.	-	.	.	.	.	.	.	.
O=c1cc(-c2ccc3c(c2)OCO3)oc2ccccc12	.	17.5	-	104.4	-	142.5	79.1	-	7.3
O=C(Nc1cccc(F)c1)N1CCC(n2c(=O)[nH]c3ccccc32)CC1	-	-	-	-	-	.	.	.	.
CN(C(=S)NC(=O)c1ccc(F)cc1)C1CCCCC1	-	-	-	-	-	.	.	.	.
COc1ccccc1NC(=O)c1ccc(Br)o1	-	-	-	-	-	.	.	.	.
Cn1c2ccccc2c(=O)c2cc(C#Cc3ccccn3)ccc21	-	8.1	-	95.8	-	115.4	27.9	20.6	5.3
